# Laboratory results reported in ChEMBL document CHEMBL5236549, “Discovery of 2-Sulfinyl-Diazabicyclooctane Derivatives, Potential Oral β-Lactamase Inhibitors for Infections Caused by Serine β-Lactamase-Producing Enterobacterales” (J Med Chem, 2021).
# Assays:
# [1] = Stability of the compound in phosphate buffer at pH 7.0 assessed as parent compound remaining at 40 degreeC measured after 16 hrs; format: physicochemical; settings: read-out: Stability
# Method in brief: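 Compound held in pH 7.0 phosphate buffer at 40 °C for 16 h; amount remaining reported as %.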
# [2] = Cmax in rat at 5 mg/kg,po by LC/MS/MS analysis; format: ADME, organism-based; set-up: dose 5 mg/kg, route po; settings: in vivo
# Method in brief: (§1)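 Plasma of the parent acid measured by LC/MS/MS (methanol precipitation, positive ESI, external standard); oral values follow prodrug dosing (rat fed, dog and monkey fasted). AUC from 0 h to last time point by linear trapezoid; F from oral AUC versus iv AUC of the parent. N = 2 (rat, dog), N = 3 (monkey, mouse).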
# [3] = AUC in rat at 5 mg/kg,po by LC/MS/MS analysis; format: ADME, organism-based; set-up: dose 5 mg/kg, route po; settings: in vivo; method in brief: as §1
# [4] = Tmax in rat at 5 mg/kg,po by LC/MS/MS analysis; format: ADME, organism-based; settings: in vivo
# [5] = Oral bioavailability in rat at 5 mg/kg by LC/MS/MS analysis; format: ADME, organism-based; settings: in vivo; method in brief: as §1
# [6] = Cmax in dog at 10 mg/kg,po by LC/MS/MS analysis; format: ADME, organism-based, Canis lupus familiaris; set-up: dose 10 mg/kg, route po; settings: in vivo; method in brief: as §1
# [7] = AUC in dog at 10 mg/kg,po by LC/MS/MS analysis; format: ADME, organism-based, Canis lupus familiaris; set-up: dose 10 mg/kg, route po; settings: in vivo; method in brief: as §1
# [8] = Tmax in dog at 10 mg/kg,po by LC/MS/MS analysis; format: ADME, organism-based, Canis lupus familiaris; settings: in vivo
# [9] = Oral bioavailability in dog at 10 mg/kg by LC/MS/MS analysis; format: ADME, organism-based, Canis lupus familiaris; settings: in vivo; method in brief: as §1
# [10] = Cmax in monkey at 10 mg/kg,po by LC/MS/MS analysis; format: ADME, organism-based, Macaca mulatta; set-up: dose 10 mg/kg, route po; settings: rhesus monkey, in vivo; method in brief: as §1
# [11] = AUC in monkey at 10 mg/kg,po by LC/MS/MS analysis; format: ADME, organism-based, Macaca mulatta; set-up: dose 10 mg/kg, route po; settings: rhesus monkey, in vivo; method in brief: as §1
# [12] = Tmax in monkey at 10 mg/kg,po by LC/MS/MS analysis; format: ADME, organism-based, Macaca mulatta; settings: rhesus monkey, in vivo
# [13] = Oral bioavailability in monkey at 10 mg/kg by LC/MS/MS analysis; format: ADME, organism-based, Macaca mulatta; settings: rhesus monkey, in vivo; method in brief: as §1
# [14] = Cmax in mouse at 10 mg/kg,po by LC/MS/MS analysis; format: ADME, organism-based; set-up: dose 10 mg/kg, route po; settings: in vivo; method in brief: as §1
# [15] = Cmax in mouse at 30 mg/kg,po by LC/MS/MS analysis; format: ADME, organism-based; set-up: dose 30 mg/kg, route po; settings: in vivo; method in brief: as §1
# [16] = Cmax in mouse at 100 mg/kg,po by LC/MS/MS analysis; format: ADME, organism-based; set-up: dose 100 mg/kg, route po; settings: in vivo; method in brief: as §1
# [17] = AUC in mouse at 10 mg/kg,po by LC/MS/MS analysis; format: ADME, organism-based; set-up: dose 10 mg/kg, route po; settings: in vivo; method in brief: as §1
# [18] = AUC in mouse at 30 mg/kg,po by LC/MS/MS analysis; format: ADME, organism-based; set-up: dose 30 mg/kg, route po; settings: in vivo; method in brief: as §1
# [19] = AUC in mouse at 100 mg/kg,po by LC/MS/MS analysis; format: ADME, organism-based; set-up: dose 100 mg/kg, route po; settings: in vivo; method in brief: as §1
# [20] = Oral bioavailability in mouse at 10 mg/kg by LC/MS/MS analysis; format: ADME, organism-based; settings: in vivo; method in brief: as §1
# [21] = Oral bioavailability in mouse at 30 mg/kg by LC/MS/MS analysis; format: ADME, organism-based; settings: in vivo; method in brief: as §1
# [22] = Oral bioavailability in mouse at 100 mg/kg by LC/MS/MS analysis; format: ADME, organism-based; settings: in vivo; method in brief: as §1
# Klebsiella pneumoniae [23] = experiment: Antibacterial activity in ICR mouse infected with Klebsiella pneumoniae SR08667 assessed as reduction in bacterial colony forming units at 10 mg/kg,po administered upto 48 hrs after infection in presence of CTB; format: functional
# Method in brief: (§2)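 Urinary tract infection model in 5-week-old female ICR mice, N = 5 per arm. 1.2 × 10⁶ CFU given transurethrally, urethra tied for 4 h. Oral dosing at 4, 8, 28 and 32 h post-infection in 0.5% methylcellulose: ceftibuten 30 mg/kg alone, ceftibuten 10 mg/kg plus prodrug 3, 10 or 30 mg/kg, or both at 30 mg/kg. Kidneys homogenized at 4 or 48 h and plated on modified Drigalski agar. Read-out is change in log CFU/kidney versus untreated controls at treatment start.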
# Klebsiella pneumoniae [24] = experiment: Antibacterial activity in ICR mouse infected with Klebsiella pneumoniae SR08667 assessed as reduction in bacterial colony forming units at 30 mg/kg,po administered upto 48 hrs after infection in presence of CTB; format: functional; method in brief: as §2
# [25] = Toxicity in rat at 600 mg/kg,po administered for two weeks; format: organism-based; settings: in vivo
# Method in brief: (§3)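 Two-week rat toxicology study with daily oral dosing of prodrug; NOAEL and lethal dose established.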
# [26] = Toxicity in rat at > 2000 mg/kg,po administered for two weeks; format: organism-based; settings: in vivo; method in brief: as §3
structure (smiles),measurement,setting,value
C[S@@+]([O-])[C@@H]1CC[C@@H]2CN1C(=O)N2O[C@H](F)C(=O)OC1CCCCC1,remaining at 16 h,[1],56%
same,Cmax,[2],620 ng/mL
same,AUC,[3],1170 ng·h/mL
same,Tmax,[4],0.5 h
same,bioavailability,[5],37.8%
same,Cmax,[6],15800 ng/mL
same,AUC,[7],41200 ng·h/mL
same,Tmax,[8],1 h
same,bioavailability,[9],106%
same,Cmax,[10],7940 ng/mL
same,AUC,[11],15200 ng·h/mL
same,Tmax,[12],1 h
same,bioavailability,[13],54.8%
same,Cmax,[14],5600 ng/mL
same,Cmax,[15],21400 ng/mL
same,Cmax,[16],52000 ng/mL
same,AUC,[17],3900 ng·h/mL
same,AUC,[18],18100 ng·h/mL
same,AUC,[19],50200 ng·h/mL
same,bioavailability,[20],80%
same,bioavailability,[21],122%
same,bioavailability,[22],102%
same,Activity,Klebsiella pneumoniae [23],>0.5 log10CFU
same,Activity,Klebsiella pneumoniae [24],>1 log10CFU
same,Activity,[25],Non-Toxic
same,Activity,[26],Non-Toxic
